Source: ChEMBL document CHEMBL4340523, “Selective Inhibitors of Helicobacter pylori Methylthioadenosine Nucleosidase and Human Methylthioadenosine Phosphorylase” (J Med Chem, 2019)
pKd: −log10 of the molar value. Calls of active or inactive are those of the source. No cut-off for these calls is given here.

Assays:
[1] = biological target: T1, S-methyl-5'-thioadenosine phosphorylase (Homo sapiens, UniProt Q13126); assay: Binding affinity to recombinant human N-terminal TEV cleavage site-fused-His6-tagged MTAP expressed in Escherichia coli BL21-CodonPlus(DE3)-RIPL competent cells assessed as reduction in MTA hydrolysis measured after 40 mins in presence of xanthine oxidase
T1 sequence (Q13126 whole entry): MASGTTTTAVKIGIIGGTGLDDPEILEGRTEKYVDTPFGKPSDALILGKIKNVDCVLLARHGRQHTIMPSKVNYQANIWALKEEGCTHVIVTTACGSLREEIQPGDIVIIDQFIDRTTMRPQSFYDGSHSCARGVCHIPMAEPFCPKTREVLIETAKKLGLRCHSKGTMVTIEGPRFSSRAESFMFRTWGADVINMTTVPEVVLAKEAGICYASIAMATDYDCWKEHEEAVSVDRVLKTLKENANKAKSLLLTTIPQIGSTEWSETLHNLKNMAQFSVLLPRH
Outline: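 MTAP (His6-tagged, TEV site, 14 extra N-terminal residues) was Ni-NTA purified and charcoal-dialysed to remove adenine. Each 1 mL cuvette held 100 mM K2PO4, 1 mM DTT, 800 μM MTA, 3 nM MTAP, 1 unit xanthine oxidase and varying inhibitor. Xanthine oxidase coupling gave 2,8-dihydroxyadenine, read at 305 nm (ε 15.5 mM⁻¹ cm⁻¹). Rates were taken at 40 min after slow-onset equilibrium. Ki* came from a Morrison quadratic fit.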

[2] = Binding affinity to recombinant Helicobacter pylori MTAN expressed in Escherichia coli BL21(DE3) assessed as reduction in MTA hydrolysis measured after 40 mins in presence of xanthine oxidase
Outline: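 His-tagged HpMTAN was purified by Ni-NTA and freed of bound adenine by charcoal dialysis. Adenine was oxidized to 2,8-dihydroxyadenine and followed at 305 nm. Rates were read at 40 min, after slow-onset equilibrium, and fitted to the Morrison quadratic equation for Ki*.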

[3] = Selectivity ratio of Kd for recombinant human N-terminal TEV cleavage site-fused-His6-tagged MTAP expressed in Escherichia coli BL21-CodonPlus(DE3)-RIPL competent cells to Kd for recombinant Helicobacter pylori MTAN expressed in Escherichia coli BL21(DE3)
Outline: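 Ratio of the human MTAP dissociation constant to the HpMTAN dissociation constant. Each constant came from xanthine oxidase-coupled 305 nm rates taken at 40 min after slow-onset equilibrium and fitted to the Morrison equation. The MTAP assay used 800 μM MTA and 3 nM enzyme in 100 mM K2PO4; the HpMTAN assay used 1 mM MTA and 0.6 nM enzyme in 100 mM HEPES pH 7.2 with 100 mM NaCl.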

[4] = tested on: Helicobacter pylori; assay: Binding affinity to recombinant Helicobacter pylori MTAN expressed in Escherichia coli BL21(DE3) assessed as reduction in MTA hydrolysis at 5 uM measured after 40 mins in presence of xanthine oxidase
[5] = biological target: T2, S-methyl-5'-thioadenosine phosphorylase (Homo sapiens) (UniProt Q13126); assay: Binding affinity to recombinant human N-terminal TEV cleavage site-fused-His6-tagged MTAP expressed in Escherichia coli BL21-CodonPlus(DE3)-RIPL competent cells assessed as reduction in MTA hydrolysis at 5 uM measured after 40 mins in presence of xanthine oxidase
T2 sequence (whole entry): T1 sequence (Q13126 whole entry)

Row | pKd [1] | Activity [4] | Activity [5] | SMILES | pKd [2] | Selectivity ratio [3]
1 | 7.89 |  |  | Nc1ncnc2c(CN3C[C@H](CSCc4cn(Cc5ccccc5)nn4)[C@@H](O)C3)c[nH]c12 | 10.14 | 178
2 | 8.89 |  |  | CCCCn1cc(CCCSC[C@H]2CN(Cc3c[nH]c4c(N)ncnc34)C[C@@H]2O)nn1 | 10.55 | 46.4
3 |  | inactive | inactive | O=c1[nH]ccc2c(CN3C[C@H](CO)[C@@H](O)C3)c[nH]c12 |  | 
4 | 9.03 |  |  | C#CCCCSC[C@H]1CN(Cc2c[nH]c3c(N)ncnc23)C[C@@H]1O | 10.59 | 36.2
5 | 8.62 |  |  | C=CCn1cc(CCCSC[C@H]2CN(Cc3c[nH]c4c(N)ncnc34)C[C@@H]2O)nn1 | 10.59 | 92.3
6 | 7.18 |  |  | Cn1cc(CSC[C@H]2CN(Cc3c[nH]c4c(N)ncnc34)C[C@@H]2O)nn1 | 9.56 | 241
7 | 8.85 |  |  | Nc1ncnc2c(CN3C[C@H](CSCCCc4cn(Cc5ccccc5)nn4)[C@@H](O)C3)c[nH]c12 | 10.44 | 38.9
8 | 8.52 |  |  | Cn1cc(CCCSC[C@H]2CN(Cc3c[nH]c4c(N)ncnc34)C[C@@H]2O)nn1 | 10.60 | 120
9 | 7.89 |  |  | Nc1ncnc2c(CN3C[C@H](CSc4ncccn4)[C@@H](O)C3)c[nH]c12 | 10.24 | 224
10 | 7.50 |  |  | CSC[C@H]1CN(Cc2c[nH]c3c(N)nccc23)C[C@@H]1O | 7.99 | 3.1
11 |  | inactive | inactive | CSC[C@H]1CN(Cc2c[nH]c3c(=O)[nH]ccc23)C[C@@H]1O |  | 
12 | 7.15 |  |  | C=CCn1cc(CSC[C@H]2CN(Cc3c[nH]c4c(N)ncnc34)C[C@@H]2O)nn1 | 9.54 | 243
13 | 7.72 |  |  | CSC[C@H]1CN(Cc2[nH]nc3c(N)ncnc23)C[C@@H]1O | 9.63 | 80.9
14 | 9.20 |  |  | C#CCSC[C@H]1CN(Cc2c[nH]c3c(N)ncnc23)C[C@@H]1O | 10.26 | 11.5
15 | 7.43 |  |  | CCCCn1cc(CSC[C@H]2CN(Cc3c[nH]c4c(N)ncnc34)C[C@@H]2O)nn1 | 9.43 | 99.2
